The values that follow come from ChEMBL document CHEMBL1157038, “Synthesis and in vitro microbiological evaluation of an array of biolabile 2-morpholino-N-(4,6-diarylpyrimidin-2-yl)acetamides” (2010).

Common to all, as to format: functional
In one assay the test system is Rhizopus. In words: Antifungal activity against Rhizopus after 1 to 7 days by twofold serial dilution method. In outline:
(§1)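 Test compounds were made as 1 mg/mL DMSO stocks. Spores from 1–7 day Sabouraud agar slants were suspended in Sabouraud dextrose broth at pH 5.6. Final inoculum 1.1–1.5×10² cfu/mL. First dilution was 0.4 mL stock plus 1.6 mL seeded broth, followed by six twofold serial dilutions. Controls held seeded broth only. Incubated at 28 °C; MIC read visually after 72–96 h.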

For a further assay, the system named is Staphylococcus aureus. In words: Antibacterial activity against Staphylococcus aureus after 24 hrs by twofold serial dilution method. The gist of the method:
(§2)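 Compounds dissolved in DMSO as 1 mg/mL stock. Seeded nutrient broth prepared from 24 h nutrient agar cultures, adjusted by plate count. Final inoculum 10⁵ cfu/mL at pH 7.4. First dilution was 0.4 mL stock in 1.6 mL seeded broth, then serial twofold through six dilutions. Seeded-broth-only tubes served as controls. Incubated at 37 °C; MIC read visually at 24 h.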

The subject of the next assay is Escherichia coli. In words: Antibacterial activity against Escherichia coli after 24 hrs by twofold serial dilution method. In outline:
as §2

In the next assay the test system is Aspergillus flavus. In words: Antifungal activity against Aspergillus flavus after 1 to 7 days by twofold serial dilution method. In outline:
as §1

In another assay the test system is Klebsiella pneumoniae. In words: Antibacterial activity against Klebsiella pneumoniae after 24 hrs by twofold serial dilution method. The gist of the method: as §2
The next assay deals with Mucor. The assay can be described thus: Antifungal activity against Mucor after 1 to 7 days by twofold serial dilution method. The gist of the method:
as §1

The subject of another assay is Pseudomonas. In words: Antibacterial activity against Pseudomonas after 24 hrs by twofold serial dilution method. In outline: as §2
The next assay concerns Nannizzia gypsea. In words: Antifungal activity against Microsporum gypseum after 1 to 7 days by twofold serial dilution method. In outline:
as §1

The test system of another assay is Vibrio cholerae. In words: Antibacterial activity against Vibrio cholerae after 24 hrs by twofold serial dilution method.

Molecules are shown by their SMILES. Values after ≈ are worked out from the molar mass of the structure shown.

In general, MIC refers to the lowest concentration found to suppress growth. Regarding `O=C(CN1CCOCC1)Nc1nc(-c2ccccc2)cc(-c2ccccc2)n1`, the MIC came out at 100 mg/L (≈ 267 µM) against Rhizopus; 200 mg/L (≈ 534 µM) against Staphylococcus aureus; 200 mg/L (≈ 534 µM) in the assay on Escherichia coli; 200 mg/L (≈ 534 µM) with Aspergillus flavus; 50 mg/L (≈ 134 µM) against Klebsiella pneumoniae; 100 mg/L (≈ 267 µM) in the assay with Mucor. Further, the MIC was found to be 100 mg/L (≈ 267 µM) in the assay with Pseudomonas, 200 mg/L (≈ 534 µM) against Nannizzia gypsea and 200 mg/L (≈ 534 µM) in the assay on Vibrio cholerae.

Consider `Cc1ccc(-c2cc(-c3ccc(F)cc3)nc(NC(=O)CN3CCOCC3)n2)cc1`, for which the MIC in the assay on Rhizopus amounted to 50 mg/L (≈ 123 µM); in the assay with Staphylococcus aureus, 12.5 mg/L (≈ 30.8 µM); with Escherichia coli it was 50 mg/L (≈ 123 µM); against Aspergillus flavus, 200 mg/L (≈ 492 µM); in the assay with Klebsiella pneumoniae, 50 mg/L (≈ 123 µM); in the assay with Mucor, 100 mg/L (≈ 246 µM). Moreover, the MIC against Pseudomonas amounted to 100 mg/L (≈ 246 µM); with Nannizzia gypsea, 12.5 mg/L (≈ 30.8 µM); against Vibrio cholerae, 12.5 mg/L (≈ 30.8 µM).

With `COc1ccc(-c2cc(-c3ccc(F)cc3)nc(NC(=O)CN3CCOCC3)n2)cc1`, the MIC against Rhizopus amounted to 200 mg/L (≈ 473 µM); against Staphylococcus aureus, 200 mg/L (≈ 473 µM); against Escherichia coli, 50 mg/L (≈ 118 µM); against Aspergillus flavus it was 6.25 mg/L (≈ 14.8 µM); in the assay with Klebsiella pneumoniae, 100 mg/L (≈ 237 µM); with Mucor, 6.25 mg/L (≈ 14.8 µM). In addition, the MIC in the assay on Pseudomonas was 6.25 mg/L (≈ 14.8 µM); in the assay with Nannizzia gypsea, 100 mg/L (≈ 237 µM); against Vibrio cholerae it was 100 mg/L (≈ 237 µM).

Regarding `O=C(CN1CCOCC1)Nc1nc(-c2ccccc2)cc(-c2ccc(F)cc2)n1`, the MIC was determined as 100 mg/L (≈ 255 µM) against Rhizopus; 200 mg/L (≈ 510 µM) with Staphylococcus aureus; 50 mg/L (≈ 127 µM) in the assay on Escherichia coli; 6.25 mg/L (≈ 15.9 µM) against Aspergillus flavus; 6.25 mg/L (≈ 15.9 µM) against Klebsiella pneumoniae; 50 mg/L (≈ 127 µM) in the assay on Mucor. For the same molecule, the results for the MIC against Pseudomonas, against Nannizzia gypsea and with Vibrio cholerae were 100 mg/L (≈ 255 µM), 200 mg/L (≈ 510 µM) and 50 mg/L (≈ 127 µM), respectively.

Consider `COc1ccc(-c2cc(-c3ccc(C)cc3)nc(NC(=O)CN3CCOCC3)n2)cc1`, for which the MIC was determined as 12.5 mg/L (≈ 29.9 µM) in the assay on Rhizopus; 100 mg/L (≈ 239 µM) in the assay on Staphylococcus aureus; 200 mg/L (≈ 478 µM) against Escherichia coli; 100 mg/L (≈ 239 µM) against Aspergillus flavus; 50 mg/L (≈ 119 µM) against Klebsiella pneumoniae; 50 mg/L (≈ 119 µM) with Mucor. Moreover, the MIC worked out at 50 mg/L (≈ 119 µM) in the assay with Pseudomonas, 50 mg/L (≈ 119 µM) in the assay on Nannizzia gypsea and 12.5 mg/L (≈ 29.9 µM) against Vibrio cholerae.

Regarding `O=C(CN1CCOCC1)Nc1nc(-c2ccc(F)cc2)cc(-c2ccc(F)cc2)n1`, the MIC with Rhizopus is 6.25 mg/L (≈ 15.2 µM); in the assay with Staphylococcus aureus, 100 mg/L (≈ 244 µM); against Escherichia coli, 6.25 mg/L (≈ 15.2 µM); against Aspergillus flavus, 12.5 mg/L (≈ 30.5 µM); in the assay with Klebsiella pneumoniae, 50 mg/L (≈ 122 µM); in the assay on Mucor, 6.25 mg/L (≈ 15.2 µM). Besides, the MIC against Pseudomonas stood at 6.25 mg/L (≈ 15.2 µM); against Nannizzia gypsea it was 100 mg/L (≈ 244 µM); with Vibrio cholerae it was 50 mg/L (≈ 122 µM).

As to `Cc1ccc(-c2cc(-c3ccccc3)nc(NC(=O)CN3CCOCC3)n2)cc1`, the MIC is 50 mg/L (≈ 129 µM) in the assay on Rhizopus; 50 mg/L (≈ 129 µM) against Staphylococcus aureus; 50 mg/L (≈ 129 µM) in the assay on Escherichia coli; 100 mg/L (≈ 257 µM) against Aspergillus flavus; 100 mg/L (≈ 257 µM) in the assay on Klebsiella pneumoniae; 50 mg/L (≈ 129 µM) against Mucor. Further, the MIC against Pseudomonas worked out at 50 mg/L (≈ 129 µM); with Nannizzia gypsea, 50 mg/L (≈ 129 µM); with Vibrio cholerae, 100 mg/L (≈ 257 µM).

As to `COc1ccc(-c2cc(-c3ccccc3)nc(NC(=O)CN3CCOCC3)n2)cc1`, the minimal inhibitory concentration (MIC) against Rhizopus amounted to 100 mg/L (≈ 247 µM); with Staphylococcus aureus it was 50 mg/L (≈ 124 µM); against Escherichia coli, 200 mg/L (≈ 494 µM); against Aspergillus flavus, 100 mg/L (≈ 247 µM); in the assay with Klebsiella pneumoniae it was 100 mg/L (≈ 247 µM); against Mucor, 200 mg/L (≈ 494 µM). Moreover, the MIC against Pseudomonas was 50 mg/L (≈ 124 µM); in the assay on Nannizzia gypsea, 100 mg/L (≈ 247 µM); against Vibrio cholerae it was 100 mg/L (≈ 247 µM).

`O=C(O)c1cn(C2CC2)c2cc(N3CCNCC3)c(F)cc2c1=O` [CIPROFLOXACIN]: the MIC came to 25 mg/L (≈ 75.4 µM) against Escherichia coli, 25 mg/L (≈ 75.4 µM) against Pseudomonas and 50 mg/L (≈ 151 µM) in the assay with Vibrio cholerae.

As for `OC(Cn1cncn1)(Cn1cncn1)c1ccc(F)cc1F` [FLUCONAZOLE], the MIC in the assay on Rhizopus worked out at 25 mg/L (≈ 81.6 µM); against Aspergillus flavus, 50 mg/L (≈ 163 µM); in the assay with Mucor, 25 mg/L (≈ 81.6 µM); in the assay on Nannizzia gypsea it was 25 mg/L (≈ 81.6 µM).
